Measurements reported in ChEMBL document CHEMBL2346557 (Bioorg Med Chem, 2013).
pIC50: −log10 of the molar value.

Key:
[1] = AUClast in CD1 mouse at 10 mg/kg, iv; format: ADME, organism-based; parameters: time 0 - last, dose 10 mg/kg, route intravenous; conditions: plasma
How it was run: (§1)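 CD1 mice (n = 3 per compound) given 10 mg/kg as a single tail-vein injection in a pH 7.0 solution of 10% ethanol plus PEG400 (some compounds also with 10% DMSO). Blood was sampled at 0, 5, 15 and 30 min and 1, 2, 4, 8 and 24 h. Parameters were derived from the plasma concentration–time profiles.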

C2C12 = assay: Cytotoxicity against mouse C2C12 cells assessed as cell viability at 0.01 to 100 ug/mL after 24 hrs by MTT assay; format: cell-based; conditions: c2c12, 24 h
How it was run: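 MTT viability run on C2C12 cells grown and treated alongside the NF-κB reporter plates, with drug at 0.01–100 µg/ml and DMSO vehicle. Viability is expressed as percent of untreated cells. A one-way repeated-measures ANOVA tested for a concentration effect.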

[2] = Clearance in Sprague-Dawley rat at 10 mg/kg, iv; format: ADME, organism-based; parameters: dose 10 mg/kg, route intravenous; conditions: in vivo
[3] = molecular target: T1, Glucocorticoid receptor (Mus musculus) (UniProt P06537); assay: Induction of glucocorticoid receptor nuclear translocation in mouse C2C12 cells at 1 x 10^-5 to 1.69 x 10^-10 M by chemiluminescence assay relative to control; format: cell-based
T1 sequence (whole entry): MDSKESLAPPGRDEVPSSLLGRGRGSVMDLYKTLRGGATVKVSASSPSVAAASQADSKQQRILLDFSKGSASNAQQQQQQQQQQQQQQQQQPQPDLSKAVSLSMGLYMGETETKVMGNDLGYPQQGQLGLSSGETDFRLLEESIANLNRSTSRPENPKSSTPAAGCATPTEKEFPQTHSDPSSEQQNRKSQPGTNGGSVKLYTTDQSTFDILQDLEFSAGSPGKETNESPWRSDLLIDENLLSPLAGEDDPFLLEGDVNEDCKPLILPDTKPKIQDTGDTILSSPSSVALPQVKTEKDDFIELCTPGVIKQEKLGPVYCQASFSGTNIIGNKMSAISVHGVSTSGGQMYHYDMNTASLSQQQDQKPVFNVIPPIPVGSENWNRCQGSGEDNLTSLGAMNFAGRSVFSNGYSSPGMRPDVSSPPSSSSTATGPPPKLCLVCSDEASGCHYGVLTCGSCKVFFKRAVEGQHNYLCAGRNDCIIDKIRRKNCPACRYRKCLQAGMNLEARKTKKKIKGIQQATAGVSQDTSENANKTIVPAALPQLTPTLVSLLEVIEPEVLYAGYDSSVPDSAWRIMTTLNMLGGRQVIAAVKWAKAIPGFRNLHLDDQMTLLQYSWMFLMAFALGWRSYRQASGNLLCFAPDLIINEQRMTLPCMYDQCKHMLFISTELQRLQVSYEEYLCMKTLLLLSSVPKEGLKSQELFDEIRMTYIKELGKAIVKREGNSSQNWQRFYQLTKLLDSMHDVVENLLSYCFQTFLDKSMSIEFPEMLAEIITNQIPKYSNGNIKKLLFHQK
How it was run: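 GR nuclear translocation measured by DiscoveRx in PathHunter cells using enzyme-fragment complementation. ProLink-tagged GR recruits a nuclear steroid receptor co-activator peptide fused to the enzyme acceptor, giving a chemiluminescent signal.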

Mus musculus [4] = assay: Oral bioavailability in CD1 mouse at 50 mg/kg; format: ADME, organism-based; conditions: in vivo
How it was run: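 CD1 mice (n = 3 per compound) were dosed orally at 50 mg/kg as an aqueous emulsion in 30% Labrafil. Blood was drawn at 0, 5, 15 and 30 min and 1, 2, 4, 8 and 24 h. Bioavailability and other parameters were calculated from the plasma profiles and compared against the intravenous arm.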

Rattus norvegicus [5] = assay: Total unbound Cmax in Sprague-Dawley rat at 50 mg/kg, po; format: ADME, organism-based; parameters: dose 50 mg/kg, route oral; conditions: in vivo
How it was run: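 Sprague–Dawley rats (n = 3) were dosed orally with an emulsion in 30% Labrafil. Blood was sampled from 0 to 24 h (0, 5, 15, 30 min; 1, 2, 4, 8, 24 h). Bioavailability was derived against the IV arm.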

[6] = Terminal half life in beagle dog at 30 mg/kg, po; format: ADME, organism-based, Canis lupus familiaris; parameters: dose 30 mg/kg, route oral; conditions: in vivo, read-out: beta t1/2 (converted)
How it was run: (§2)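 Beagles (n = 3) were given an oral emulsion in 30% Labrafil. Blood was collected at 0, 5, 15 and 30 min and at 1, 2, 4, 8 and 24 h. Bioavailability was derived relative to IV dosing.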

Canis familiaris = assay: Total unbound Cmax in beagle dog at 30 mg/kg, po; format: ADME, organism-based, Canis lupus familiaris; parameters: dose 30 mg/kg, route oral; conditions: in vivo; how it was run: as §2
Mus musculus [7] = assay: Total unbound Cmax in CD1 mouse at 10 mg/kg, iv; format: ADME, organism-based; parameters: dose 10 mg/kg, route intravenous; conditions: in vivo
[8] = Tmax in CD1 mouse at 10 mg/kg, iv; format: ADME, organism-based; parameters: dose 10 mg/kg, route intravenous; conditions: in vivo; how it was run: as §1
Mus musculus [9] = assay: Total unbound Cmax in CD1 mouse at 50 mg/kg, po; format: ADME, organism-based; parameters: dose 50 mg/kg, route oral; conditions: in vivo
Rattus norvegicus [10] = assay: Total unbound AUC (0 to infinity) in Sprague-Dawley rat at 10 mg/kg, iv; format: ADME, organism-based; parameters: dose 10 mg/kg, route intravenous; conditions: in vivo
Cytochrome P450 2C9 = Cytochrome P450 2C9 (Homo sapiens, UniProt P11712); assay: Inhibition of CYP2C9 (unknown origin); format: ADME
[11] = Metabolic stability in dog liver microsomes assessed as compound remaining at 2 uM measured at 1 hr; format: ADME, Canis lupus familiaris, Microsome; conditions: read-out: Stability
How it was run: (§3)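 Liver microsomes (human, or male monkey, dog, rat or mouse) at 0.5 mg/mL final with 2 µM compound, 5 mM MgCl2 and 5 mM PBS. The reaction was started with 1 mM NADPH and run at 37 °C. Verapamil was the positive control; water replaced NADPH in the negative control. Read-out was percent parent remaining at 1 h.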

[12] = Metabolic stability in monkey liver microsomes assessed as compound remaining at 2 uM measured at 1 hr; format: ADME, Macaca mulatta, Microsome; conditions: rhesus monkey, read-out: Stability; how it was run: as §3
Mus musculus [13] = assay: Total unbound AUC (0 to infinity) in CD1 mouse at 50 mg/kg, po; format: ADME, organism-based; parameters: dose 50 mg/kg, route oral; conditions: in vivo
Salmonella typhimurium = assay: Genotoxicity in Salmonella typhimurium by Ames test; format: toxicity, organism-based; conditions: salmonella enterica subsp. enterica serovar typhimurium
[14] = Volume of distribution at steady state in beagle dog at 10 mg/kg, iv; format: ADME, organism-based, Canis lupus familiaris; parameters: dose 10 mg/kg, route intravenous; conditions: in vivo, read-out: Vdss
[15] = Tmax in beagle dog at 30 mg/kg, po; format: ADME, organism-based, Canis lupus familiaris; parameters: dose 30 mg/kg, route oral; conditions: in vivo; how it was run: as §2
[16] = Metabolic stability in rat liver microsomes assessed as compound ramaining at 2 uM measured at 1 hr; format: ADME, Microsome; conditions: read-out: Stability
How it was run: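 Rat liver microsomes at 0.5 mg/mL final, with 5 mM MgCl2 and 5 mM PBS. The reaction was started with 1 mM NADPH final and run at 37 °C. The negative control used water in place of NADPH; verapamil was the positive control. Read-out was % parent remaining at 1 h.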

Sequence of Cytochrome P450 2C9 (P11712 whole entry): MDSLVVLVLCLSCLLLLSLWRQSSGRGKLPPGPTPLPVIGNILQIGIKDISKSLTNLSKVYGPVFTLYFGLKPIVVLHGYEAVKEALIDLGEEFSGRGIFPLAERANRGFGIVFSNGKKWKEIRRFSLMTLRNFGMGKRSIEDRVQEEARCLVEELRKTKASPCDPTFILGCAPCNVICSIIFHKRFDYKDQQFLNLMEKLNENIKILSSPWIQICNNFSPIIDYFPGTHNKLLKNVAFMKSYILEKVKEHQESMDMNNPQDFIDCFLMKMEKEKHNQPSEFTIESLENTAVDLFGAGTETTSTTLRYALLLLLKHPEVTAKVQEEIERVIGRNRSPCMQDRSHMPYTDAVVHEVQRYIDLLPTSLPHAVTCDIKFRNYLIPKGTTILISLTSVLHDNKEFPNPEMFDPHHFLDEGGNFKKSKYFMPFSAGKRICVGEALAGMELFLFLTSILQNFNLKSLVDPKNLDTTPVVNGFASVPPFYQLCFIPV

AUC(0-t) [1]: 8840 ng·h/mL | clearance [2]: 20.2 mL/min/kg | Activity [3]: 80.4% | F (Mus musculus [4]): 74.5% | fCmax (Rattus norvegicus [5]): 2543 ng/mL | half-life [6]: 2.25 h | fCmax (Canis familiaris): 814 ng/mL | fCmax (Mus musculus [7]): 11167 ng/mL | Tmax [8]: 5 min | fCmax (Mus musculus [9]): 6787 ng/mL | fAUC (Rattus norvegicus [10]): 8339 ng·h/mL | pIC50 (Cytochrome P450 2C9): < 4.30 | remaining at 1 h, 2 µM [11]: 92.5% | remaining at 1 h, 2 µM [12]: 100% | fAUC (Mus musculus [13]): 32932 ng·h/mL | Vd [14]: 1.93 L/kg | Tmax [15]: 6 h | remaining at 1 h, 2 µM [16]: 35.4%
SMILES: C[C@@H]1C[C@H]2[C@@H]3CCC4=CC(=O)C=C[C@]4(C)C3=CC[C@]2(C)[C@@]1(O)C(=O)CO [VAMOROLONE]
Activity (C2C12): Non-toxic | Activity (Salmonella typhimurium): Non-toxic
